Laboratory results reported in the RNAGym collection of RNA variant scans (doi:10.1126/science.aae0568).
This sample holds only a part of the variants without activity.

B1: tRNA (parent)
chain: GUUCCGUUGGCGUAAUGGUAACGCGUCUCCCUCCUAAGGAGAAGACUGCGGGUUCGAGUCCCGUACGGAACG

Variants of: B1
Experiment: yeast fitness relative to wild type (ratio to wild type); higher = fitter; tRNA-Arg(CCU), competitive growth, 37 C, YPD
How it was run: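 The tRNA-Arg(CCU) gene variants were made by chemical synthesis with a 3% per-site mutation rate at 69 sites and inserted at the native genomic locus of Saccharomyces cerevisiae. After pooling, the strains were competed in YPD at 37°C for 24 hours in six parallel replicates. Gene amplicons from the start population and each end population were read by 100-nucleotide paired-end sequencing, and Darwinian fitness relative to wild type was taken from genotype frequency changes. Genotypes needed ≥ 100 starting reads, and estimates < 0.5 were set to 0.5.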

Variant | yeast fitness
GUUCCGUUGGCGUAAUGGUAACGCGUCUCCUUCCUAAGGAGAAGACUGGGGGUUCGAGUCCCGUACGGAACG [C31U C49G] | 0.914
GUUCCGUUGGCGUAAUGGUAACGCGUCUCCUUUCUACGGAGAAGACUGCGGGUUCGAGUCCCGUACGGAACG [C31U C33U A37C] | ≤ 0.5
GUUCCGUUGGCGUAAUGGUAACGCGUCUCCUUUCUAAGGUGAAGGCUGCGGGUUCGAGUCCCGUACGGAACG [C31U C33U A40U A45G] | 0.575
GUUCCGUUGGCGUAAUGGUAACGCGUCUCCUUCCUAUGGAGAAGACUGCGGGUUCGAGUCCCGUAUGGAACG [C31U A37U C66U] | 0.542
GUUCCGUUGGCGUAAUGGUAACGCGUCUCCUUCCUAAGGAGAAGAGUGCGGGUUCGAGUCCCAUACGGAACG [C31U C46G G63A] | 0.606
GUUCCGUUGGCGUAAUGGUAACGCGUCUCCGUCCUAAGGAGAAGACUGCGGGUUCGAGUCCCGUACGCAACG [C31G G68C] | 0.684
GUUCCGUUGGCGUAAUGGUAACGCGUCUCCGACCUAAGGAGAAGACUGCGGGUUCGAGUGCCGUACGGAACG [C31G U32A C60G] | ≤ 0.5
GUUCCGUUGGCGUAAUGGUAACGCGUCUCCUUCCUAAGGAGGAGACUGCGGGUUCGAGUCCCCUAUGGAACG [C31U A42G G63C C66U] | ≤ 0.5
GUUCCGUUGGCGUAAUGGUAACGCGUCUCCUUCCUAAGGAGAAGACUGCGGGUUAGAGUCCCGUACGGAACG [C31U C55A] | 0.749
GUUCCGUUGGCGUAAUGGUAACGCGUCUCCUUCCUAAGGCGAAGACUGUGGAUUCGAGUCCCGUACGGAACG [C31U A40C C49U G52A] | ≤ 0.5
GUUCCGUUGGCGUAAUGGUAACGCGUCUCCUUCCUAAGGAGGAGACUGCGGGUUCGAGUCCUGUACGGCACG [C31U A42G C62U A69C] | 0.542
GUUCCGUUGGCGUAAUGGUAACGCGUCUCCUUCUUAAAGAGAAGAUUGCGGGUUCGAGUCCCGUACGGAACG [C31U C34U G38A C46U] | 0.524
GUUCCGUUGGCGUAAUGGUAACGCGUCUCCGUCCUAAGGAGAAGACGGCGGGGUCGAGUCUCGUACGAAACG [C31G U47G U53G C61U G68A] | ≤ 0.5
GUUCCGUUGGCGUAAUGGUAACGCGUCUCCUUCCUAAGGAGAAGACUGCGGGUUCGAGUCCCGUACGGCACG [C31U A69C] | 1.04
GUUCCGUUGGCGUAAUGGUAACGCGUCUCCUUCCUAAGGAGAAGAUUGUGGGUUCGAGUCCCGUACGGAACG [C31U C46U C49U] | 0.905
GUUCCGUUGGCGUAAUGGUAACGCGUCUCCUUCCUAAGGAGAAGACUGCGGGUUCGAGUCCCGUCCGGAACG [C31U A65C] | 0.926
GUUCCGUUGGCGUAAUGGUAACGCGUCUCCUUCGUAAGGAGAAGACUGCAGGUUCGAGUCCCGUACGGAACG [C31U C34G G50A] | ≤ 0.5
GUUCCGUUGGCGUAAUGGUAACGCGUCUCCUUCCUAAGGAGAGGACUGCGGGUUCGAGUCCCGUACGGAACG [C31U A43G] | 1.06
GUUCCGUUGGCGUAAUGGUAACGCGUCUCCUUCCUAAGGAGCAGACUGCGGGUACGAGUCCCGUACGGAACG [C31U A42C U54A] | ≤ 0.5

Variant | yeast fitness
GUUCCGUUGGCGUAAUGGUAACGCGUCUCCGUCCCAAGGAGAAGACUGCGGGUUCGAGUCCCGUAUGGAACG [C31G U35C C66U] | 0.558
GUUCCGUUGGCGUAAUGGUAACGCGUCUCCUUCCUAAGGAGAAGAAUGCGGGUUCGAGUCCCGUUCGGUACG [C31U C46A A65U A69U] | 0.58
GUUCCGUUGGCGUAAUGGUAACGCGUCUCCUUCCUCAGGAGAAGACUGCGGGUUCGAGUCCCGUACGGAACG [C31U A36C] | 0.842
GUUCCGUUGGCGUAAUGGUAACGCGUCUCCUUUCUAGGGAGAAGACUGCGGGUUCGCGUCCCGUACGGAACG [C31U C33U A37G A57C] | ≤ 0.5
GUUCCGUUGGCGUAAUGGUAACGCGUCUCCUUACUAAGGAGAAGACUGCAGGUUCGAGUCCCGUACGUAACG [C31U C33A G50A G68U] | 0.596
GUUCCGUUGGCGUAAUGGUAACGCGUCUCCUUCGUAAGGAGAAGACUGCGGGUUCGAGUCCUGUACGGAGCG [C31U C34G C62U A70G] | ≤ 0.5
GUUCCGUUGGCGUAAUGGUAACGCGUCUCCUUUGUAAGGCGAAGACUGCGGGUUCGAGUCCCGUACGGCACG [C31U C33U C34G A40C A69C] | ≤ 0.5
GUUCCGUUGGCGUAAUGGUAACGCGUCUCCUUUCUAAGGAGCAGACUGCGGGUUCGAGUCCCGUACGGAACG [C31U C33U A42C] | 0.562
GUUCCGUUGGCGUAAUGGUAACGCGUCUCCUUCCUAAGGAGAAGACUGUGGGUUCGAGUCCCGUACGGUACG [C31U C49U A69U] | 0.889
GUUCCGUUGGCGUAAUGGUAACGCGUCUCCUUCCUAAGGAGAAGAGUGCGGGUUCGAGUCCCGUACGGAACG [C31U C46G] | 0.972
GUUCCGUUGGCGUAAUGGUAACGCGUCUCCUUCCUAAGGAGAAGAAUGCGGGUUCGAGUCCCGUACGGAACG [C31U C46A] | 1.01
GUUCCGUUGGCGUAAUGGUAACGCGUCUCCUUCCUAUGGAGAAGACUGCGGGUACGAGUCCCGUACGGAACG [C31U A37U U54A] | 0.514
GUUCCGUUGGCGUAAUGGUAACGCGUCUCCUUGCUAAGGAGAAGACUGCGGGUUCGAGUCCCGUACGGAACG [C31U C33G] | 0.785
GUUCCGUUGGCGUAAUGGUAACGCGUCUCCUUUCUAAGGAGAAGACUGCGGGUUCGAGUCCCGUACGGAACG [C31U C33U] | 0.723
GUUCCGUUGGCGUAAUGGUAACGCGUCUCCUUCCUAAGGAGUUGACUGCGGGUUCGAGUUCCGUACGGUACG [C31U A42U A43U C60U A69U] | 0.51
GUUCCGUUGGCGUAAUGGUAACGCGUCUCCUUCCUCAGGAAAAGACUGCGGGUUCGAGUCCCGUACGGAACG [C31U A36C G41A] | ≤ 0.5
GUUCCGUUGGCGUAAUGGUAACGCGUCUCCGUCCUAAGGAGAAGACUGCGGGUUCGAGACCCGUACGGAACG [C31G U59A] | 0.779
GUUCCGUUGGCGUAAUGGUAACGCGUCUCCUUCCUAGGGAGAAGACCGCGGGUUCGAGUCCCAUACGGAACG [C31U A37G U47C G63A] | ≤ 0.5
GUUCCGUUGGCGUAAUGGUAACGCGUCUCCUUCCUAAGGAGAAGACUGCGGGUUCGCGUCCCGUACGGAACG [C31U A57C] | 0.574
